Activity calls are given as the source filed them. No cut-off for these calls is given here.
Legend:
[1] = system: HeLa; test: Cytotoxicity against human HeLa cells assessed as growth inhibition after 72 hrs by calcein AM staining-based fluoroscence assay; format: functional, cell-based
[2] = system: HCT-116; test: Cytotoxicity against human HCT116 cells assessed as growth inhibition after 72 hrs by calcein AM staining-based fluoroscence assay; format: functional, cell-based; settings: HCT-116, 72 h
[3] = system: HOS; test: Cytotoxicity against human HOS cells assessed as growth inhibition after 72 hrs by calcein AM staining-based fluoroscence assay; format: functional, cell-based
[4] = system: G-361; test: Cytotoxicity against human G361 cells assessed as growth inhibition after 72 hrs by calcein AM staining-based fluoroscence assay; format: functional, cell-based; settings: G-361, 72 h
[5] = system: MCF7; test: Cytotoxicity against human MCF7 cells assessed as growth inhibition after 72 hrs by calcein AM staining-based fluoroscence assay; format: functional, cell-based; settings: MCF7, 72 h
[6] = system: K562; test: Cytotoxicity against human K562 cells assessed as growth inhibition after 72 hrs by calcein AM staining-based fluoroscence assay; format: functional, cell-based; settings: K562, 72 h
[7] = molecular target: Cyclin-dependent kinase 2/cyclin E1 (Homo sapiens, UniProt P24941); test: Inhibition of human recombinant CDK2/Cyclin E expressed in baculovirus infected sf9 cells using histone H1 as substrate
[8] = system: G-361; test: Induction of apoptosis in human G361 cells assessed as decrease in Mcl-1 at 300 nM after 24 hrs by immunoblotting analysis; format: functional, cell-based
How it was run: (§1)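 Treated G361 cells harvested into Laemmli sample buffer. Proteins resolved by SDS-PAGE and blotted to nitrocellulose. Membranes blocked, probed overnight with specific primary antibodies, then peroxidase-conjugated secondaries. ECL detection by CCD camera. Actin served as loading control.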

[9] = system: G-361; test: Induction of apoptosis in human G361 cells assessed as decrease in Mcl-1 protein level at 300 nM after 24 hrs by immunoblotting analysis; format: functional, cell-based; how it was run: as §1
[10] = system: G-361; test: Induction of apoptosis in human G361 cells assessed as induction of PARP-1 clevage at 300 nM after 24 hrs by immunoblotting analysis; format: functional, cell-based; how it was run: as §1
[11] = system: G-361; test: Induction of apoptosis in human G361 cells assessed as induction of caspase-9 clevage at 300 nM after 24 hrs by immunoblotting analysis; format: functional, cell-based; how it was run: as §1
[12] = system: G-361; test: Induction of apoptosis in human G361 cells assessed as induction of caspase-3 clevage at 300 nM after 24 hrs by immunoblotting analysis; format: functional, cell-based; how it was run: as §1
[13] = system: G-361; test: Induction of apoptosis in human G361 cells assessed as induction of caspase-7 clevage at 300 nM after 24 hrs by immunoblotting analysis; format: functional, cell-based; how it was run: as §1
[14] = system: G-361; test: Induction of apoptosis in human G361 cells assessed as caspase 9 activation using Ac-DEHD-AMC as substrate at 300 nM after 24 hrs by fluorimetry assay; format: functional, cell-based; settings: in the assay text read “Ac-LEHD-AMC” for “Ac-DEHD-AMC”
How it was run: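 G361 lysates were made in CHAPS extraction buffer, pH 7.4, clarified at 10000g, and protein-equalized. They were incubated 24 h with 100 μM Ac-LEHD-AMC in 100 mM HEPES pH 7.5, 0.5 mM EDTA, 20% glycerol, 5 mM DTT. AMC fluorescence read at 355/460 nm (ex/em).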

[15] = system: G-361; test: Induction of apoptosis in human G361 cells assessed as caspase 3/7 activation using Ac-DEVD-AMC as substrate at 300 nM after 24 hrs by fluorimetry assay; format: functional, cell-based
[16] = molecular target: Cyclin-dependent kinase 9 (Homo sapiens) (UniProt P50750); test: Inhibition of CDK9-mediated RNA polymerase 2 phosphorylation at ser2 in human G361 cells at 300 nM after 24 hrs by immunoblotting analysis; format: cell-based; settings: G-361; how it was run: as §1
[17] = molecular target: CDK2/CDK4 (Homo sapiens) (UniProt P11802+P24941); test: Inhibition of CDK2/4-mediated retinoblastoma protein phosphorylation at ser780 in human G361 cells at 300 nM after 24 hrs by immunoblotting analysis; format: cell-based; settings: G-361; how it was run: as §1
[18] = molecular target: Cyclin-dependent kinase 1 (Homo sapiens, UniProt P06493); test: Inhibition of human recombinant CDK1
Chain of Cyclin-dependent kinase 1 (P06493 whole entry): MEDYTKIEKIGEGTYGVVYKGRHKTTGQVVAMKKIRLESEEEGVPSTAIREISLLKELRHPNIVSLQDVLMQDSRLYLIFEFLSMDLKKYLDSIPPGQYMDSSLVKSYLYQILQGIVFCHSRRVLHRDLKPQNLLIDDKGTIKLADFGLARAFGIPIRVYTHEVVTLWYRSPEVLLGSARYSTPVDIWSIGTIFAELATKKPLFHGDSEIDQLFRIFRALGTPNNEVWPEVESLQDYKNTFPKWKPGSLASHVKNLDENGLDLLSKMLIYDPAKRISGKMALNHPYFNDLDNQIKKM

Chain of Cyclin-dependent kinase 9 (Homo sapiens) (P50750 whole entry): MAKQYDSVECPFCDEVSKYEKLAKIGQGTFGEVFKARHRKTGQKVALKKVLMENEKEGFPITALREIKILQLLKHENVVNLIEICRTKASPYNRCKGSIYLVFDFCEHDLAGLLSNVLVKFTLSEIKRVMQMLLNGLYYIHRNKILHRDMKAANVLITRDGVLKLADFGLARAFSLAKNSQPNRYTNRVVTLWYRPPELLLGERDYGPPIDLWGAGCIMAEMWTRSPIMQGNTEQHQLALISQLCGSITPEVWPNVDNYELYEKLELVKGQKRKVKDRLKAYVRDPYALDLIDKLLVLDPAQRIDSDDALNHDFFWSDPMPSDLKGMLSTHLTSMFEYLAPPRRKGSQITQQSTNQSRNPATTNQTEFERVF

SMILES | IC50 [1] | IC50 [2] | IC50 [3] | IC50 [4] | IC50 [5] | IC50 [6] | IC50 [7] | Activity [8] | Activity [9] | Activity [10] | Activity [11] | Activity [12] | Activity [13] | Activity [14] | Activity [15] | Inhibition of RNA polymerase II Ser2 phosphorylation (qualitative) [16] | inhibition [17] | IC50 [18]
Nc1ccccc1-c1ccc(CNc2nc(NC3CCC(N)CC3)nc3c2ncn3C2CCCC2)cn1 (stereo not drawn) | 535 nM | 635 nM | 398 nM | 730 nM | 117 nM | 200 nM | 10 nM | – | – | – | – | – | – | – | – | – | – | –
NC1CCC(Nc2nc(NCc3ccc(-c4ccsc4)nc3)c3ncn(C4CCCC4)c3n2)CC1 (stereo not drawn) | 75 nM | 145 nM | 89 nM | 272 nM | 100 nM | 150 nM | 18 nM | Active | Active | Active | Active | Active | Active | Active | Active | – | – | –
NC1CCC(Nc2nc(NCc3ccc(-c4ccoc4)cc3)c3ncn(C4CCCC4)c3n2)CC1 (stereo not drawn) | 140 nM | 1040 nM | 140 nM | 670 nM | 247 nM | 287 nM | 13 nM | – | – | – | – | – | – | – | – | – | – | –
NC1CCC(Nc2nc(NCc3ccc(-c4cccs4)cc3)c3ncn(C4CCCC4)c3n2)CC1 (stereo not drawn) | 358 nM | 592 nM | 247 nM | 655 nM | 290 nM | 307 nM | 20 nM | – | – | – | – | – | – | – | – | – | – | –
NC1CCC(Nc2nc(NCc3ccc(-c4ccco4)nc3)c3ncn(C4CCCC4)c3n2)CC1 (stereo not drawn) | 30 nM | 86 nM | 44 nM | 97 nM | 33 nM | 67 nM | 10 nM | Active | Active | Active | Active | Active | Active | Active | Active | Active | Active | –
NC1CCC(Nc2nc(NCc3ccc(-c4ccccc4)cc3)c3ncn(C4CCCC4)c3n2)CC1 (stereo not drawn) | – | – | – | – | – | – | 26 nM | – | – | – | – | – | – | – | – | – | – | –
COc1ccccc1-c1ccc(CNc2nc(NC3CCC(N)CC3)nc3c2ncn3C2CCCC2)cc1 (stereo not drawn) | 333 nM | 430 nM | 150 nM | 545 nM | 303 nM | 347 nM | 33 nM | – | – | – | – | – | – | – | – | – | – | –
Nc1ccccc1-c1ccc(CNc2nc(NC3CCC(N)CC3)nc3c2ncn3C2CCCC2)cc1 (stereo not drawn) | 1010 nM | 930 nM | 1880 nM | 4120 nM | 977 nM | 1110 nM | 20.5 nM | – | – | – | – | – | – | – | – | – | – | –
NC1CCC(Nc2nc(NCc3ccc(-c4cccc(F)c4)nc3)c3ncn(C4CCCC4)c3n2)CC1 (stereo not drawn) | 36 nM | 74 nM | 44 nM | 49 nM | 33 nM | 61 nM | 14 nM | Active | Active | Active | Active | Active | Active | Active | Active | Active | Active | –
NC1CCC(Nc2nc(NCc3ccc(-c4ccco4)cc3)c3ncn(C4CCCC4)c3n2)CC1 (stereo not drawn) | 71 nM | 129 nM | 102 nM | 164 nM | 85 nM | 96 nM | 11.4 nM | – | – | – | – | – | – | – | – | – | – | –
OC1CCC(Nc2nc(NCc3ccc(-c4ccco4)nc3)c3ncn(C4CCCC4)c3n2)CC1 (stereo not drawn) | 247 nM | 617 nM | 180 nM | 443 nM | 390 nM | 303 nM | 23 nM | – | – | – | – | – | – | – | – | – | – | –
NC1CCC(Nc2nc(NCc3ccc(-c4ccccc4)nc3)c3ncn(C4CCCC4)c3n2)CC1 (stereo not drawn) | 114 nM | 563 nM | 206 nM | 895 nM | 483 nM | – | 31 nM | – | – | – | – | – | – | – | – | – | – | 184 nM
CC[C@H](CO)Nc1nc(NCc2ccccc2)c2ncn(C(C)C)c2n1 [SELICICLIB] | 28600 nM | – | – | – | 12300 nM | – | – | – | – | – | – | – | – | – | – | – | – | –
NC1CCC(Nc2nc(NCc3ccc(Br)nc3)c3ncn(C4CCCC4)c3n2)CC1 (stereo not drawn) | 633 nM | 577 nM | 935 nM | 640 nM | 483 nM | 1180 nM | – | – | – | – | – | – | – | – | – | – | – | –
NC1CCC(Nc2nc(NCc3ccc(-n4cccn4)cc3)c3ncn(C4CCCC4)c3n2)CC1 (stereo not drawn) | 170 nM | 320 nM | 103 nM | 220 nM | 139 nM | 119 nM | 12 nM | Active | Active | Active | Active | Active | Active | Active | Active | Active | Active | –
NC1CCC(Nc2nc(NCc3ccc(Br)cc3)c3ncn(C4CCCC4)c3n2)CC1 (stereo not drawn) | 1510 nM | 790 nM | 995 nM | 1480 nM | 850 nM | 1170 nM | – | – | – | – | – | – | – | – | – | – | – | –
NC1CCC(Nc2nc(NCc3ccc(-c4ccsc4)cc3)c3ncn(C4CCCC4)c3n2)CC1 (stereo not drawn) | 220 nM | 315 nM | 120 nM | 570 nM | 145 nM | 150 nM | 14 nM | – | – | – | – | – | – | – | – | – | – | –
NC1CCC(Nc2nc(NCc3ccc(-c4cccc(F)c4)cc3)c3ncn(C4CCCC4)c3n2)CC1 (stereo not drawn) | 445 nM | 551 nM | 211 nM | 815 nM | 293 nM | 290 nM | 33.5 nM | – | – | – | – | – | – | – | – | – | – | –
COc1ccccc1-c1ccc(CNc2nc(NC3CCC(N)CC3)nc3c2ncn3C2CCCC2)cn1 (stereo not drawn) | 39 nM | 177 nM | 122 nM | 140 nM | 82 nM | 66 nM | 34 nM | – | – | – | – | – | – | – | – | – | – | –
